# STEP inh: blocks human striatal-enriched tyrosine phosphatase; P54829; recombinant STEP, OMFP fluorogenic substrate, fluorescence; inhibition, % at 20 µM; 360,000 compounds, 0.25% hits;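 active = inhibition at 20 µM, scaled per plate between control wells, above about 37%, limit read from the data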;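 note: 0% = DMSO with enzyme and substrate and 100% = substrate only without enzyme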
#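 material = STEP tyrosine phosphatase | reagent = fluorogenic phosphatase substrate OMFP at 25 µM final | doses = single compound dose of 20 µM, 1% DMSO final | schedule = 20 min reaction, room temperature, in the dark | measured by = fluorescence, 480/540 nm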
# Rpn11 inh: blocks the human proteasome subunit Rpn11. O00487. human 26S proteasome, Ub4-pepOG fluorescence polarization; 20S core pre-blocked with epoxomicin. inhibition, % at 20 µM. 360,000 compounds, 0.59% hits. AID 588493;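 active = inhibition at 20 µM, scaled to each plate's controls, above about 33%, limit read from the data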
# Target sequence (O00487 whole entry, looked up): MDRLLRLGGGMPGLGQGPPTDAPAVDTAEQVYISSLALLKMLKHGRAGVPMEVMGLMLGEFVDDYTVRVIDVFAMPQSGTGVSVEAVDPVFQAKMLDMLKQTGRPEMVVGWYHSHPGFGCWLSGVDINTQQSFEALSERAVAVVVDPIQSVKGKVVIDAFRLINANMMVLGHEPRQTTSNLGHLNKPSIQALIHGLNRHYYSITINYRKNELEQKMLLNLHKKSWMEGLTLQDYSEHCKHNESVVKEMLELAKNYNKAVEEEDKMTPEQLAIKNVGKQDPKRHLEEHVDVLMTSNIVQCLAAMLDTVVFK
# SUMO1 PPI mod: SUMO1-SIM interaction modulation; P63165; SUMO1 binding to a labelled peptide, TR-FRET, 1 h; inhibition, % at 20 µM; 360,000 compounds, 0.33% hits; in the data active = inhibition above about 37%
# Target sequence (P63165 whole entry, looked up): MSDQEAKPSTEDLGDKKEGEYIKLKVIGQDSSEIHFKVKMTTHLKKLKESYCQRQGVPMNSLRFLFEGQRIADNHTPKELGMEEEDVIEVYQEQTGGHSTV
# DNMT1 inh: inhibitors of human DNMT1; DNMT1 molecular beacon, Hinp1I cleavage, fluorescence; 360,000 compounds, 0.83% hits; AID 588458; P26358; inhibition (reported as % activation of signal), % at 10 µM; in the data active = inhibition above about 50%
# LMPTP inh: LMPTP (human) inhibition | P24666 | recombinant LMPTP-A, OMFP fluorogenic substrate, fluorescence intensity | inhibition, % at 20 µM | 360,000 compounds, 0.22% hits;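 active = compounds that cut the enzyme signal by at least half of the control window in the single-dose screen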;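 note: plate controls were DMSO wells with enzyme plus substrate for no effect and substrate without enzyme for full effect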
#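 Test system – LMPTP-A phosphatase enzyme · Quantity – 0.625 nM LMPTP-A final · Reagent – OMFP substrate, 400 µM final · Dosing – one test concentration per compound, 20 µM, with 3% DMSO overall · Timing – 50 min enzyme reaction at room temperature, protected from light · Detection – fluorescence intensity · Controls – substrate-only low control, DMSO enzyme-plus-substrate high control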
# Scp-1 inhibitor: inhibitors of human Scp-1 phosphatase; Q9GZU7; Recombinant Scp1, phosphopeptide, malachite green phosphate absorbance; inhibition, % at 20 µM; 340,000 compounds, 0.88% hits; AID 493091;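 active = inhibition above about 50% at 20 µM, limit read from the data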;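 note: plate controls were DMSO wells with enzyme for no effect and wells lacking enzyme for full effect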
# Target sequence (Q9GZU7 76-261 limits assumed): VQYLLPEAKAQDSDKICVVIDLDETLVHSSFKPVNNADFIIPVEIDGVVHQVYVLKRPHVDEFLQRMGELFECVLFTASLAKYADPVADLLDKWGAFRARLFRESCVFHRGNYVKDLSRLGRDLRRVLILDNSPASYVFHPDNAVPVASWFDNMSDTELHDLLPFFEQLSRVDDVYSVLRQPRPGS
#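 Incubation: 45 min enzyme reaction at room temperature / System: truncated SCP-1 phosphatase (76-261aa) / Reagent: Phospho 17-mer peptide substrate / Buffer or medium: Acidic Tris acetate buffer with magnesium and detergent / Signal: absorbance at 630 nm / Doses: one concentration, 20 µM, with 1.0% DMSO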
# Starred values were filed as active, the others as inactive; i = inactive; / = no result shown; + = active, no number. A selection: hits, their analogues and other compounds. The true share with any hit is near 2.3%.
SMILES,STEP inh,Rpn11 inh,SUMO1 PPI mod,DNMT1 inh,LMPTP inh,Scp-1 inhibitor
Cc1cccc2cc(-c3nc4ccc(C(=O)O)cc4[nH]3)c(=O)oc12,18,-19,-4,0,4,58*
COc1ccc(NC(=O)CN2C(=O)/C(=C3\SC(=S)N(CCC(=O)O)C3=O)c3ccccc32)cc1,20,-8,1,3,86*,97*
O=S(=O)(c1ccc(Br)s1)N1CCN(c2ccc(F)cc2)CC1,5,20,11,0,3,3
CCOc1ccccc1C(=O)N/N=C/c1ccoc1,15,-4,-1,19,2,44
CCC(C)(C)NC(=O)CN(CC1CCCO1)C(=O)CCC(=O)Nc1nccs1 (stereo unspecified),-1,4,47*,0,1,22
CCN(C(=O)c1ccco1)c1nc(CC(=O)Nc2ccc(Cl)cc2)cs1,1,9,8,-12,2,-7
O=C(O[C@@H]1OC2COC(=O)c3cc(O)c(O)c(O)c3-c3c(cc(O)c(O)c3O)C(=O)O[C@@H]([C@H]1O)[C@@H]2O)c1cc(O)c(O)c(O)c1,11,/,46*,90*,14,50*
O=C(Nc1ccc(C(F)(F)F)cc1)c1ccc(NC(=O)C2CCCO2)cc1 (stereo unspecified),52*,94*,18,9,40,33
CCCOC(=O)c1c(-c2ccc(C)cc2C)csc1NC(=O)C1C2CCC(O2)C1C(=O)O (stereo unspecified),7,6,-1,0,1,-2
CC(C)CCOc1ncnc2c1sc1nc3c(cc12)CSC(C)(C)C3,-1,7,44*,3,0,-4
O=C(CCN1C(=O)C2C3CCC(C3)C2C1=O)OCC(=O)c1ccc(Cl)cc1 (stereo unspecified),5,-4,-4,1,-1,7
Cc1nc2ccccc2c2oc(C(=O)N3CCN(c4ccc([N+](=O)[O-])cc4)CC3)cc12,0,0,50*,1,5,3
C=CCC(Nc1ccco1)c1ccccc1 (stereo unspecified),1,18,-5,-6,0,6
COc1cccc(/C=c2\sc3nc(-c4cccs4)nn3c2=O)c1OC,1,6,25,4,1,-21
COc1ccc(-n2cccc2/C=C2\C(=N)N3N=C(c4ccco4)SC3=NC2=O)cc1,87*,/,103*,90*,51*,82*
Cn1c(=O)c(=O)n(C)c2cc(S(=O)(=O)N3CCCC3C(=O)NCc3ccco3)ccc21 (stereo unspecified),-4,-1,2,5,-2,-2
CC(C)[C@H](NC(=O)c1ccccc1F)C(=O)OCCN1C(=O)c2ccccc2C1=O,-1,-4,-4,6,-1,1
CN(C)c1ccc(C#Cc2ccc3cc(CCO)oc(=O)c3c2)cc1,97*,64*,-14,42,68*,38
O=C1Nc2ccccc2Nc2ccc([N+](=O)[O-])cc21,-1,-2,-29,-24,3,-5
Cc1ccc(C(=O)COc2ccc3c(C)cc(=O)oc3c2)cc1,1,-1,-4,-1,0,-12
CC1(C)CC(NCCN2CCN(C3=CC(=C(C#N)C#N)CC(C)(C)C3)CC2)=CC(=C(C#N)C#N)C1,1,0,-4,-15,2,5
COc1ccc(Cc2n[nH]c(=S)n2-c2cc(C)ccc2C)cc1OC,6,-1,0,4,-2,/
O=C(c1cccs1)N(Cc1cccc(F)c1)C1CCS(=O)(=O)C1 (stereo unspecified),0,-2,2,-1,-2,-5
CC(C)NC(=O)c1sc(=S)n2c1[nH]c(=O)c1ccc(C(=O)NCCc3ccc(Cl)cc3)cc12,40*,22,27,-24,34,-7
CC[n+]1ccccc1/C=C1\Sc2ccc(C)cc2N1C,-1,3,-33,1,1,79*
SMILES,STEP inh,Rpn11 inh,SUMO1 PPI mod,DNMT1 inh,LMPTP inh,Scp-1 inhibitor
O=C1NN(c2ccc(Cl)c(Cl)c2)C(=O)/C1=C/c1ccc(-c2ccccc2C(=O)O)o1,20,14,30,60*,8,49
Cc1onc(-c2ccccc2Cl)c1C(=O)OCC(=O)N1CCCc2ccccc21,4,2,4,-5,1,-13
CN(C)CCCN=c1cc(-c2ccccc2)oc2ccc(Cl)cc12,0,-18,-5,52*,-6,-5
CCCN(CC(=O)Nc1ccccc1OC)C(=O)c1ccc(S(=O)(=O)Nc2ccccc2OC)cc1,-3,0,-7,-1,0,-2
CCc1ccc(/C(C)=N/NC(=O)CNC(=O)/C=C/c2ccccc2OC)cc1,0,2,-1,-1,2,-4
N#CCC(=O)Nc1ccc(C(=O)NCC(c2ccco2)N2CCCCC2)cc1 (stereo unspecified),0,/,-2,-7,11,5
CN(C)/C=C1\C=C2C(=O)c3ccccc3N2C1=O,i,-163,-158,+,-72,-16
O=C(COc1ccc2c(-c3ccccc3)cc(=O)oc2c1)Nc1ccc(CCO)cc1,3,9,-7,27,66*,-2
COc1cc2c(oc(=O)c3cc(C)cc(OC)c32)c2c(C3OC(C)C(O)C(C)(O)C3O)ccc(O)c12 (stereo unspecified),1,7,-8,63*,2,10
CCCCn1c(N)c(N(CCC(C)C)C(=O)c2cc(-c3ccco3)nc3ccccc23)c(=O)[nH]c1=O,12,14,1,37,9,61*
O=C(COC(=O)C1(c2ccc(F)cc2)CCCC1)NCc1ccco1,3,-4,0,14,2,1
COc1cccc(-c2cc(C(F)(F)F)nc(-n3cncn3)n2)c1,0,4,-3,-4,-2,-8
CC(=O)C1C(c2cccc(F)c2)c2c(n[nH]c2C)CC1(C)O (stereo unspecified),0,5,3,2,-1,-5
Cc1ccc(OCCOC(=O)c2cccc(S(=O)(=O)N3CC(C)OC(C)C3)c2)cc1 (stereo unspecified),1,1,1,4,1,-8
COc1ccc(S(=O)(=O)/N=C2\C=C(Nc3ccc(O)cc3)C(=O)c3ccccc32)cc1,0,13,19,41,9,-15
C#CCN1C(=O)S/C(=C\c2ccc(-c3ccc(C(=O)O)cc3C)o2)C1=O,0,8,19,79*,22,62*
C[C@]12C=CC(=O)C=C1CC[C@@H]1C2=CC[C@]2(C)[C@@H](C(=O)CN3CCN(c4cc(N5CCCC5)nc(N5CCCC5)n4)CC3)CC[C@@H]12,3,34,-35,61*,6,4
N#CC(C#N)=C1NC(N)=C(C#N)C(c2ccccc2)=C1C#N,2,31,41*,-3,3,/
Cc1ccc(NC(=O)CN2C(=O)S/C(=C/c3ccc(O)c([N+](=O)[O-])c3)C2=O)cc1C,24,0,3,-9,80*,76*
CC(=O)Nc1nnc(SCC(=O)Nc2ccc3c(c2)OCCO3)s1,0,4,1,2,-1,-5

# Assay outcomes: PubChem BioAssay, Sanford-Burnham Center for Chemical Genomics
